# Compounds with a hit are over-represented: about 4% of the library has one in this group of screens.
# OX1R antag-1: blocks the human orexin 1 receptor; O43613; CHO/OX1R cells, Fluo-8 calcium fluorescence, orexin A; inhibition, % at 5 µM; actives 0.43% (n = 330,000); AID 434989;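 active = inhibition above its plate's threshold, mean inhibition of all tested compounds on the plate plus 3 SD, cut at about 37% in these data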;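 note: 0% = orexin A challenge wells and 100% = SB-334867-A antagonist wells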
# Target sequence (O43613 whole entry, looked up): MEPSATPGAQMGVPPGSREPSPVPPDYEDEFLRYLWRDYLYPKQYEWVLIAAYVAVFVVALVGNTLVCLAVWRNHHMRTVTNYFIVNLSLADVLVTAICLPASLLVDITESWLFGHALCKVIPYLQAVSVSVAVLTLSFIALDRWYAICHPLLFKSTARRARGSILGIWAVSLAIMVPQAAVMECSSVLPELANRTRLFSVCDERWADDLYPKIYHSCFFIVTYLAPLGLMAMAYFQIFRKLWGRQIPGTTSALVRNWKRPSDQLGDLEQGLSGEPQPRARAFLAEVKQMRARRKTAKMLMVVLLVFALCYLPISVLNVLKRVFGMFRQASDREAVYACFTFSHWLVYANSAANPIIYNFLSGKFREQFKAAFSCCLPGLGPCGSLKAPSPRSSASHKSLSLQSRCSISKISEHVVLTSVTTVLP
# TAAR1 ag: agonists of human TAAR1. Q96RJ0. CHO RD-HGA16 TAAR1, Fluo-8 calcium fluorescence; vehicle wells 0%, saturating PEA agonist 100%. activation, % at 3 µM. actives 0.99% (n = 360,000);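 active = activation above the mean activation of all test compounds in the run plus 3 SD, cut at about 38% in these data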
# Target sequence (Q96RJ0 whole entry, looked up): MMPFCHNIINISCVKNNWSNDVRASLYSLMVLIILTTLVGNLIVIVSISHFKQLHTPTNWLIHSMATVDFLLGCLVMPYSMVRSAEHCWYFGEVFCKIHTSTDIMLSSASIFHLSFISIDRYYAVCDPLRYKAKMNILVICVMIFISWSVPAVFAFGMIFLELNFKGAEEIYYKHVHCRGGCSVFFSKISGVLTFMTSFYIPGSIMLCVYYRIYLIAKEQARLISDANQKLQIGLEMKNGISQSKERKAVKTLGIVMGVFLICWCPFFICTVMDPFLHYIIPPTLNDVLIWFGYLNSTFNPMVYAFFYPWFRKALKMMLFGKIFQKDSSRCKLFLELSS
#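 Assay system: CHO-derived RD-HGA16 cells with stable Gα16 and human TAAR1; timing: 17-24 h seeding, 75 min 37 °C dye, 30 min RT; read-out: % activation from peak over basal fluorescence ratio, DMSO-to-PEA scaled; measured by: kinetic Fluo-8 calcium fluorescence; benchmarks: low control DMSO, high control PEA (EC100); doses: 3 µM single concentration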
# NTR1 agonist: NTR1 (human) agonism | P30989 | NTR1-U2OS beta-arrestin-GFP spot imaging, agonist mode | activation, % at 20 µM | actives 0.17% (n = 330,000) | AID 493036;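 active = activation at or above 40% of the spot to cytoplasm intensity ratio, with at least 20 cells analyzed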;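 note: 0% = DMSO without peptide and 100% = 100 nM NTR1 peptide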
# CHO parental Ca: counter-screen: ATP calcium response change in parental CHO cells | AID 463079 | parental CHO-K1, ATP-induced calcium, Fluo-8 fluorescence | inhibition, % at 5.6 µM | actives 0.63% (n = 330,000);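 active = inhibition above that plate's mean sample inhibition plus 3 SD, cut at about 26% in these data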;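 note: 0% = ATP-challenged DMSO wells and 100% = DMSO wells without ATP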
#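 Test system: parental CHO cells; detection: calcium-sensitive Fluo-8 fluorescence; evaluation: percent inhibition of calcium signal; also added: ATP as calcium-mobilizing challenge; repeats: one well per compound; control set: ATP-challenged DMSO wells low, unchallenged DMSO wells high; compound: single nominal dose of 5.6 µM per compound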
# OX1R antag-2: OX1R (human) antagonism; OX1R-expressing cells, FRET antagonist read-out; inhibition, % at 6.6 µM; actives 1.8% (n = 330,000); AID 485270; in the data active = inhibition mostly above about 38%, no sharp cut-off; inactive = mostly below about 40%;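 note: 0% = agonist challenge alone and 100% = reference antagonist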
# TAAR1 antag: human TAAR1 antagonism | Q96RJ0 | CHO RD-HGA16 TAAR1, Fluo-8 calcium fluorescence, antagonist | inhibition, % at 3 µM | actives 1.5% (n = 360,000);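 active = inhibition above a per-plate cutoff, the mean inhibition of test compounds on that plate plus 3 SD, cut at about 49% in these data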;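 note: 0% = DMSO plus EC80 beta-PEA response and 100% = DMSO alone without agonist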
#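 Test system: hTAAR1-expressing CHO RD-HGA16 cells, Gα16-coupled; Probe or stimulus: EC80 β-phenethylamine stimulus; Compound dosing: single nominal final test compound concentration of 3 µM; Timing: 140 s kinetic read after compound, 140 s after agonist; Signal: Fluo-8 calcium-sensitive fluorescence; Measure: % inhibition of agonist calcium response; Controls: DMSO and EC80 PEA controls.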
# TAAR1 ag conf: confirmation of human TAAR1 agonists; CHO RD-HGA16 TAAR1, Fluo-8 calcium fluorescence; scaled: DMSO 0%, maximal phenethylamine 100%; shares compounds with TAAR1 ag; AID 651783; actives 82% (n = 2,400); activation, % at 3 µM;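 active = activation above a cutoff set at the run's mean compound activation plus 3 SD, cut at about 39% in these data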
# Ga16 ag counter: counter-screen for TAAR1 agonists: nonselective agonists in parental cells. actives 50% (n = 2,400). CHO-Ga16 parental, Fluo-8 calcium fluorescence; normalized to maximal ATP response, DMSO zero. shares compounds with TAAR1 ag. activation, % at 3 µM;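 active = activation above the run cutoff, the mean activation over all tested wells plus 3 SD, cut at about 12% in these data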;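 note: 0% = DMSO wells and 100% = maximal ATP response on the peak over basal ratio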
# TAAR1 desens: counter-screen for human TAAR1 agonists: agonists that desensitize TAAR1; AID 651951; actives 46% (n = 2,400); shares compounds with TAAR1 ag; CHO RD-HGA16 hTAAR1, Fluo-8 calcium, beta-PEA response inhibition; inhibition, % at 3 µM;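 active = inhibition above the run cutoff, the mean inhibition of all test compounds plus 3 SD, cut at about 49% in these data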;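 note: beta-PEA stimulus applied at its EC80; loss of beta-PEA calcium signal after compound pretreatment read as receptor desensitization; 0% = DMSO with beta-PEA at EC80 and 100% = DMSO alone without agonist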
# Ga16 antag count: counter-screen for TAAR1 agonists: nonselective Ga16 antagonists | inhibition, % at 3 µM | actives 39% (n = 2,400) | CHO-Ga16 ATP-induced calcium, Fluo-8 fluorescence | shares compounds with TAAR1 ag;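 active = inhibition above the plate's mean compound inhibition plus 3 SD, computed per plate, cut at about 22% in these data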;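 note: 0% = EC80 ATP with DMSO and 100% = DMSO wells without ATP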
# Starred values were filed as active, the others as inactive; nt = no result shown.
SMILES,OX1R antag-1,TAAR1 ag,NTR1 agonist,CHO parental Ca,OX1R antag-2,TAAR1 antag,TAAR1 ag conf,Ga16 ag counter,TAAR1 desens,Ga16 antag count
Cc1nc(Nc2ccc(C(=O)O)cc2)sc1-c1ccccc1,13,62*,1,2,-8,31,71*,63*,61*,44*
COc1ccc(Nc2ncc(C(=O)N3CCC(C(N)=O)CC3)c3ccccc23)cc1,-2,2,-1,-8,12,-4,nt,nt,nt,nt
O=C(O)c1ccccc1C(=O)NC1Cc2ccccc2C1,3,85*,-2,-12,1,77*,98*,16*,91*,6
O=C(CN(Cc1ccccc1)C(=O)c1csnn1)NCCc1ccccc1,-24,75*,-1,-17,10,25,68*,6,34,12
NC(=O)c1ncn([C@@H]2O[C@H](C(=O)N[C@H](Cc3c[nH]c4ccccc34)C(=O)N3CCN(C(=O)N4CCOCC4)CC3)[C@@H](O)[C@H]2O)n1,nt,2,nt,nt,nt,-25,nt,nt,nt,nt
Nc1nc(SCC(=O)N2CCCCC2)[nH]c(=O)c1NC(=O)c1ccccc1F,1,3,0,3,13,-3,nt,nt,nt,nt
COc1cccc(C(=O)N[C@H](C(=O)N2CCC[C@H]2C(=O)NCc2ccccc2)c2ccccc2)c1,nt,1,nt,nt,nt,0,nt,nt,nt,nt
COc1ccc(-c2cnnc(N/N=C/c3ccc(O)cc3)n2)cc1,-39,2,1,-19,22,0,nt,nt,nt,nt
Cc1ccc(NS(=O)(=O)c2ccc(NC(=O)C(C)Sc3ccc(Cl)cc3)cc2)c(C)c1 (stereo unspecified),-4,51*,8,12,10,18,25,10,21,26*
COc1cccc(NC(=O)Cn2nnc(-c3ccccc3N)n2)c1,-12,6,0,-6,8,-1,nt,nt,nt,nt
CC1CCCCC1NC(=O)CSc1nnc(-c2ccco2)n1N (stereo unspecified),nt,73*,nt,nt,nt,24,15,3,-5,3
Cc1ccc(Nc2nc(N)nc(CSc3nc4ccccc4s3)n2)cc1,-21,6,20,-38,27,14,nt,nt,nt,nt
CCn1c(=O)n(CC)c2cc(N3CCCC3)c(NC(=O)c3ccc(C)cc3)cc21,-39,46*,5,-24,12,-23,1,1,2,11
COc1ccc([N+](=O)[O-])cc1C(=O)C(=O)c1ccccc1,-30,1,1,-10,12,-12,nt,nt,nt,nt
COC(=O)Cc1nnn2c1CC(OC)c1cc(Br)ccc1-2 (stereo unspecified),nt,1,nt,nt,nt,-5,nt,nt,nt,nt
NC(=O)CC(NC(=O)Cc1ccc(Cl)cc1)c1ccc(NCCc2ccccc2F)c([N+](=O)[O-])c1 (stereo unspecified),0,nt,0,-7,9,nt,nt,3,nt,5
Cc1ccc(S(=O)(=O)N2CCOC2CNC(=O)C(=O)NCc2ccc(Cl)cc2)cc1 (stereo unspecified),-10,5,1,-18,12,-14,nt,nt,nt,nt
CCN(CC)S(=O)(=O)c1ccc(C)c(NC(=O)COc2ccc3c(C)cc(=O)oc3c2)c1,-12,2,2,-6,28,-18,nt,nt,nt,nt
Cc1ccccc1NC(=O)Cc1nc(COC(=O)CC(C)c2ccccc2)cs1 (stereo unspecified),nt,1,0,nt,nt,-2,nt,nt,nt,nt
Nc1cc(=O)[nH]c(SCC(=O)N2CCc3ccccc3C2)n1,-10,80*,-2,-8,6,75*,89*,5,43,7
C[C@H](O)[C@@H]1C(=O)N2CCc3c([nH]c4ccccc34)[C@@H]2C[C@@H]1N(C)C(=O)Nc1ccc(Br)cc1,nt,3,nt,nt,nt,8,nt,nt,nt,nt
C[n+]1c(/C=C/c2ccc3c(c2)OCO3)ccc2ccccc21,-10,0,1,5,18,-8,nt,nt,nt,nt
COc1ccccc1C(=O)NNC(=S)NC(=O)c1cccs1,20,106*,1,18,34,16,103*,77*,44,38*
CCOC(=O)C1CSCCS(=O)(=O)N1Cc1ccc(Br)cc1 (stereo unspecified),nt,-1,nt,nt,nt,-13,nt,nt,nt,nt
CCC(=O)c1ccc(OCC(=O)OCC(=O)Nc2cccc(S(=O)(=O)N3CCCC3)c2)cc1,-23,12,1,-19,10,13,nt,nt,nt,nt
SMILES,OX1R antag-1,TAAR1 ag,NTR1 agonist,CHO parental Ca,OX1R antag-2,TAAR1 antag,TAAR1 ag conf,Ga16 ag counter,TAAR1 desens,Ga16 antag count
COc1ccccc1CCn1cnc(-c2ccccc2OC)c1C(C)C,nt,52*,nt,nt,nt,29,79*,7,60*,14
CCc1ccccc1Nc1ncnc2ccccc12,-5,3,-1,-10,3,-11,nt,nt,nt,nt
COC(=O)c1cc2c(c3c4ccccc4n(S(=O)(=O)c4ccc(C)cc4)c13)C(=O)N(C)C2,nt,-2,nt,nt,nt,-16,nt,nt,nt,nt
O=C(/C=C/c1ccc(O)c([N+](=O)[O-])c1)c1ccc2ccccc2c1,-8,66*,6,6,7,39,32,38*,24,19
O=C(c1cc(C(=O)N2CCCC2)cc([N+](=O)[O-])c1)N1CCCC1,-24,0,1,-12,26,-3,nt,nt,nt,nt
Cc1ccccc1C(=O)N[C@H](C(=O)N1CCC[C@H]1C(=O)NCCc1ccccc1Cl)C(C)C,nt,57*,nt,nt,nt,71*,91*,-1,95*,10
CCOCCCn1c(=NC(=O)c2ccco2)c(C(=O)OCC)cc2c(=O)n3cccc(C)c3nc21,-18,12,5,-27,24,48,nt,nt,nt,nt
CCc1ccc(NC(=O)C(CC)c2ccccc2)cc1 (stereo unspecified),24,71*,3,39*,14,37,67*,38*,65*,39*
C=CCN1CN(CCc2ccccc2)CNC1=S,-5,55*,3,-10,11,5,81*,15*,46,2
CC1CCc2sc(C(=O)N3CCC(C(N)=O)CC3)cc2C1 (stereo unspecified),-1,2,2,-8,4,-15,nt,nt,nt,nt
Cc1ccc(N2CN(CCc3ccccc3)CNC2=S)cc1,-15,73*,0,-21,1,60*,90*,0,81*,8
O=c1oc(CCCO)cc2ccc(C#CC3(O)CCCCC3)cc12,7,30,5,3,13,18,nt,nt,nt,nt
O=C(CC1C(=O)NCCN1CC1CCCCC1)NCCc1ccc(F)cc1 (stereo unspecified),-27,45*,-1,-18,10,-17,50*,0,5,2

# High-throughput results: PubChem BioAssay, several laboratories
